For assay [1], the target named is T1, Glucosyltransferase-S (Streptococcus mutans serotype c (strain ATCC 700610 / UA159)) (UniProt P49331).
T1 sequence (whole entry): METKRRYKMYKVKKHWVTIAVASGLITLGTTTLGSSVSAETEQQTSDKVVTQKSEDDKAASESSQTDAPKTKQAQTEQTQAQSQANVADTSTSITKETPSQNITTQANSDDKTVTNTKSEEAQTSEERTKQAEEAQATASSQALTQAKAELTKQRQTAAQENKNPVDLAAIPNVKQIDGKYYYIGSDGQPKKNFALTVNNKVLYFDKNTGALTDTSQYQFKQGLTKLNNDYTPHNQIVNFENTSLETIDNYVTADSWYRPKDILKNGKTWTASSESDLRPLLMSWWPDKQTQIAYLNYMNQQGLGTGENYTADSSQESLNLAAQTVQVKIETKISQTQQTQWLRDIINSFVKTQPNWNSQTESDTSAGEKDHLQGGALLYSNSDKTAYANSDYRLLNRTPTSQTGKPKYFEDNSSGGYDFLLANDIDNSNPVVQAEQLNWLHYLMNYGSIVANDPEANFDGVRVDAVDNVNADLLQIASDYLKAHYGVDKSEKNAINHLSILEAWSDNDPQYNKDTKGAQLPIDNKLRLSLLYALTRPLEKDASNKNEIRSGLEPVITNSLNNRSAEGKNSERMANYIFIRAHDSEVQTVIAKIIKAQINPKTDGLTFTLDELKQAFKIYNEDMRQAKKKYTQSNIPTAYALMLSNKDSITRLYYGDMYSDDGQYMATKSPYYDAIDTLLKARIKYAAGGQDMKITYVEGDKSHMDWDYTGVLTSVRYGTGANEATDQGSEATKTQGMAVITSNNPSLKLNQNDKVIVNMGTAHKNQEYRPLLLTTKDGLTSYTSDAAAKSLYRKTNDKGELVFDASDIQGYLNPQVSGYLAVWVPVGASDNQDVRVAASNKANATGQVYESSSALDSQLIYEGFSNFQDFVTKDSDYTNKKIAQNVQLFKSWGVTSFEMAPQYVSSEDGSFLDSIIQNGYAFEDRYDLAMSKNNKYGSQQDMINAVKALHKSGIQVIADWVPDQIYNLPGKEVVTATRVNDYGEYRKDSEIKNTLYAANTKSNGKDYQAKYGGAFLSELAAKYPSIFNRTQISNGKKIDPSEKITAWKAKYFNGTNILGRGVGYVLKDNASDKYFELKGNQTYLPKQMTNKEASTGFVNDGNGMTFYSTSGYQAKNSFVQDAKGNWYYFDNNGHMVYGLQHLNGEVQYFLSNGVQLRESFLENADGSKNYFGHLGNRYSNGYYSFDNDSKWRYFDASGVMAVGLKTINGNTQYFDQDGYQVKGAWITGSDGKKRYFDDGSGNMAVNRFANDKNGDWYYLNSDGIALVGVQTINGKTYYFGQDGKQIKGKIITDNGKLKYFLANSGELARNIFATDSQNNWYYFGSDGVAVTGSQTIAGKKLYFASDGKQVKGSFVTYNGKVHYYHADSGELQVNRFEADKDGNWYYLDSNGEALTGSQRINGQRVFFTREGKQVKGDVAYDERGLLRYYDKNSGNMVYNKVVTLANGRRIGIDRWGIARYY
Kind of assay: Inhibition of Wild-type Streptococcus mutans UA159 glucosyltransferase D at 50 uM by zymography. Put shortly: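 Compound (50 µM) added to overnight S. mutans UA159 wild-type cultures; Gtfs concentrated from supernatants, run on duplicate SDS-PAGE; second gel used for zymogram, glucan band intensity taken as Gtf activity.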

Assay [2] addresses T2, Glucosyltransferase-SI (Streptococcus mutans serotype c (strain ATCC 700610 / UA159)) (UniProt P13470).
T2 sequence (whole entry): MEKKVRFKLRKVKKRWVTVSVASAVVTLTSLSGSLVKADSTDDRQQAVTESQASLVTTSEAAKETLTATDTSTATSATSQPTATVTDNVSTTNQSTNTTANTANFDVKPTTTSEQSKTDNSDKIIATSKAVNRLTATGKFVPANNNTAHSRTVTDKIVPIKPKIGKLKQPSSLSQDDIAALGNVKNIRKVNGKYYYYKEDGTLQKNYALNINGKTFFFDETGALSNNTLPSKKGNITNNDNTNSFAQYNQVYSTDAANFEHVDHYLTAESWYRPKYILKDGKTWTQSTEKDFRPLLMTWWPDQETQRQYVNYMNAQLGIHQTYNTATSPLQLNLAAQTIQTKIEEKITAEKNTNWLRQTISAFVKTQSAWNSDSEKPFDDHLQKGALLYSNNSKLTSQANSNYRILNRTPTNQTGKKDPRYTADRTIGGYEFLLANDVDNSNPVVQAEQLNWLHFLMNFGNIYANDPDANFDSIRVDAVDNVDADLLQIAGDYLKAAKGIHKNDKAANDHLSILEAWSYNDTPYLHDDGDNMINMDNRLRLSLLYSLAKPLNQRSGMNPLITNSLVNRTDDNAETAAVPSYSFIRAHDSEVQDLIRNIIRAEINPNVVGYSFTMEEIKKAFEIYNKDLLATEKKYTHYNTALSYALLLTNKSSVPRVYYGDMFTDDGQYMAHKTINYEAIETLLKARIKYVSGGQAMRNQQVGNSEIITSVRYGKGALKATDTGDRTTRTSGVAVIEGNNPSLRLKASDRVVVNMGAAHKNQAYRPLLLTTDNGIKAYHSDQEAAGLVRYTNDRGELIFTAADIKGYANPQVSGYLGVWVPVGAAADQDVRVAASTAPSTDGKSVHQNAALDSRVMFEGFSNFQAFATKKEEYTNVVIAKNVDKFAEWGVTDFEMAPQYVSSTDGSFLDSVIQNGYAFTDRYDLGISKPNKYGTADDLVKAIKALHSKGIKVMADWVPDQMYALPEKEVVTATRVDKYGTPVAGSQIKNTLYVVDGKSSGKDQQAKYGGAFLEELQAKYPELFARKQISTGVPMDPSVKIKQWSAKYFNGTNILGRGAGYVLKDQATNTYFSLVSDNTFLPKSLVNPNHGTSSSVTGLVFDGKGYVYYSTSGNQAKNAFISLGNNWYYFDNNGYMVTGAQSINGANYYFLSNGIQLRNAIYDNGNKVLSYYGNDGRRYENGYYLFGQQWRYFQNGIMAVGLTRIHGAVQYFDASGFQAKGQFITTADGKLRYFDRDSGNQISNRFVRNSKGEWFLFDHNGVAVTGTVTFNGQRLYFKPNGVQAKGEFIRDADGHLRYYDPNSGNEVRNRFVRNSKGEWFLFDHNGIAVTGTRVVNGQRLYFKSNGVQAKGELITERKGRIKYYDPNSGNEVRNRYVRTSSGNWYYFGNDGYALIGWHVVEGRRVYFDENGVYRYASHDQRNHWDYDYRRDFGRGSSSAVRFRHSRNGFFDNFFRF
Kind of assay: Inhibition of Wild-type Streptococcus mutans UA159 glucosyltransferase C at 50 uM by coomassie blue staining based SDS-PAGE method. In short, it runs like this: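 Compound (50 µM) added to overnight S. mutans UA159 wild-type cultures; Gtfs collected and concentrated from supernatants, run on SDS-PAGE in duplicate; one gel Coomassie blue stained for protein levels.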

The source made the active and inactive calls. The calls are words filed in the database; no cut-off is given here.

As to `O=C(/C=C/c1ccc(O)cc1O)c1cccc(O)c1` (stereo in doubt; 9a), the inhibition result in assay [1] and in assay [2] was “Active” in each case.

Regarding `O=C(/C=C/c1cc(O)c(O)cc1O)c1ccccc1O` (stereo in doubt; 18c), the inhibition entry in assay [1] and in assay [2] was “Active” each time.

In the case of `O=C(/C=C\c1ccc(O)cc1O)c1ccc(O)cc1`, the inhibition entry in assay [1] and in assay [2] was “Active” throughout.

Regarding `O=C(/C=C\c1ccc(O)cc1O)c1cccc(O)c1`, the inhibition result in assay [1] and in assay [2] was “Active” each time.

Turning to `O=C(/C=C/c1ccc(O)cc1O)c1ccc(O)cc1`, the inhibition entry in assay [1] and in assay [2] was “Active” in each case.

These data come from ChEMBL document CHEMBL3822431, “Hydroxychalcone inhibitors of Streptococcus mutans glucosyl transferases and biofilms as potential anticaries agents” (Bioorg Med Chem Lett, 2016).
